Results as given in ChEMBL document CHEMBL1154674, “Synthesis and evaluation of three 18F-labeled aminophenylbenzothiazoles as amyloid imaging agents” (J Med Chem, 2009).

Columns and labels:
Assay type in all cases: ADME, organism-based, Macaca mulatta
[1] = Drug level in normal rhesus monkey parietal cortex assessed as standard uptake value at 81.2 MBq, iv after 155 mins by microPET; conditions: in vivo
[2] = Drug level in normal rhesus monkey frontal cortex assessed as standard uptake value at 81.2 MBq, iv after 52.5 mins by microPET; conditions: in vivo, 0.875 h
[3] = Drug level in normal rhesus monkey frontal cortex assessed as standard uptake value at 81.2 MBq, iv after 22.5 mins by microPET; conditions: in vivo, 0.375 h
[4] = Drug level in normal rhesus monkey cerebellum assessed as standard uptake value at 81.2 MBq, iv after 4.5 mins by microPET; conditions: in vivo, 0.075 h
In short: (§1)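 One normal rhesus monkey, each tracer given iv via the vena saphena (81.2, 96.3 or 109.4 MBq), with 1 day between tracer injections. Dynamic brain μPET over 180 min used frames of 5 × 60 s, 5 × 120 s, 9 × 300 s and 12 × 600 s. Images were reconstructed by filtered back projection with a RAMP filter. Regional time-activity curves were expressed as SUV.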

[5] = Drug level in normal rhesus monkey cerebellum assessed as standard uptake value at 81.2 MBq, iv after 47.5 mins by microPET; conditions: in vivo; in short: as §1
[6] = Drug level in normal rhesus monkey thalamus assessed as standard uptake value at 81.2 MBq, iv after 42.5 mins by microPET; conditions: in vivo
[7] = Drug level in normal rhesus monkey frontal cortex assessed as standard uptake value at 81.2 MBq, iv after 12 mins by microPET; conditions: in vivo, 0.2 h
In short: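 Single normal rhesus monkey; each tracer given iv via the vena saphena, with 1 day between tracer injections. Dynamic μPET ran 180 min (5×60 s, 5×120 s, 9×300 s, 12×600 s). Images were reconstructed by filtered back projection with a RAMP filter. Regional time-activity curves were expressed as SUV.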

[8] = Drug level in normal rhesus monkey frontal cortex assessed as standard uptake value at 81.2 MBq, iv after 65 mins by microPET; conditions: in vivo
[9] = Drug level in normal rhesus monkey pons assessed as standard uptake value at 81.2 MBq, iv after 17.5 mins by microPET; conditions: in vivo
[10] = Drug level in normal rhesus monkey frontal cortex assessed as standard uptake value at 96.3 MBq, iv after 3.5 mins by microPET; conditions: in vivo
[11] = Drug level in normal rhesus monkey thalamus assessed as standard uptake value at 96.3 MBq, iv after 52.5 mins by microPET; conditions: in vivo, 0.875 h
[12] = Drug level in normal rhesus monkey frontal cortex assessed as standard uptake value at 96.3 MBq, iv after 1.5 mins by microPET; conditions: in vivo, 0.025 h
[13] = Drug level in normal rhesus monkey parietal cortex assessed as standard uptake value at 96.3 MBq, iv after 27.5 mins by microPET; conditions: in vivo
[14] = Drug level in normal rhesus monkey frontal cortex assessed as standard uptake value at 96.3 MBq, iv after 65 mins by microPET; conditions: in vivo
[15] = Drug level in normal rhesus monkey frontal cortex assessed as standard uptake value at 96.3 MBq, iv after 175 mins by microPET; conditions: in vivo
[16] = Drug level in normal rhesus monkey white matter assessed as standard uptake value at 96.3 MBq, iv after 52.5 mins by microPET; conditions: in vivo, 0.875 h
[17] = Drug level in normal rhesus monkey frontal cortex assessed as standard uptake value at 96.3 MBq, iv after 2.5 mins by microPET; conditions: in vivo
[18] = Drug level in normal rhesus monkey white matter assessed as standard uptake value at 109.4 MBq, iv after 111 mins by microPET; conditions: in vivo
[19] = Drug level in normal rhesus monkey thalamus assessed as standard uptake value at 109.4 MBq, iv after 0.875 mins by microPET; conditions: in vivo, 52 s
[20] = Drug level in normal rhesus monkey cerebellum assessed as standard uptake value at 109.4 MBq, iv after 105 mins by microPET; conditions: in vivo, 1.75 h
[21] = Drug level in normal rhesus monkey pons assessed as standard uptake value at 109.4 MBq, iv after 47.5 mins by microPET; conditions: in vivo
[22] = Drug level in normal rhesus monkey parietal cortex assessed as standard uptake value at 109.4 MBq, iv after 4.5 mins by microPET; conditions: in vivo, 0.075 h
[23] = Drug level in normal rhesus monkey pons assessed as standard uptake value at 109.4 MBq, iv after 37.5 mins by microPET; conditions: in vivo, 0.625 h
[24] = Drug level in normal rhesus monkey parietal cortex assessed as standard uptake value at 109.4 MBq, iv after 15.5 mins by microPET; conditions: in vivo
[25] = Drug level in normal rhesus monkey white matter assessed as standard uptake value at 109.4 MBq, iv after 87 mins by microPET; conditions: in vivo, 1.45 h
[26] = Drug level in normal rhesus monkey cerebellum assessed as standard uptake value at 152.9 MBq, iv after 42.5 mins by microPET; conditions: in vivo
In short: (§2)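 One normal rhesus monkey received each tracer via the vena saphena, with 1 day between injections. Dynamic μPET ran 180 min for 18F tracers (5×60 s, 5×120 s, 9×300 s, 12×600 s) and 90 min for the 11C tracer (5×60 s, 5×120 s, 9×300 s, 3×600 s). Filtered back-projection reconstruction (RAMP filter) was used. Time-activity curves were drawn to give regional SUV.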

[27] = Drug level in normal rhesus monkey white matter assessed as standard uptake value at 152.9 MBq, iv after 27.5 mins by microPET; conditions: in vivo
[28] = Drug level in normal rhesus monkey cerebellum assessed as standard uptake value at 152.9 MBq, iv after 22.5 mins by microPET; conditions: in vivo, 0.375 h; in short: as §2
[29] = Drug level in normal rhesus monkey pons assessed as standard uptake value at 152.9 MBq, iv after 42.5 mins by microPET; conditions: in vivo
[30] = Drug level in normal rhesus monkey thalamus assessed as standard uptake value at 152.9 MBq, iv after 85 mins by microPET; conditions: in vivo
[31] = Drug level in normal rhesus monkey frontal cortex assessed as standard uptake value at 152.9 MBq, iv after 57.5 mins by microPET; conditions: in vivo
In short: (§3)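 Single normal rhesus monkey; tracer given iv via the vena saphena, 1 day apart from the other tracer injections. Dynamic μPET ran 90 min (5×60 s, 5×120 s, 9×300 s, 3×600 s). Images were reconstructed by filtered back projection with a RAMP filter. Regional time-activity curves were expressed as SUV.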

[32] = Drug level in normal rhesus monkey thalamus assessed as standard uptake value at 152.9 MBq, iv after 1.5 mins by microPET; conditions: in vivo, 0.025 h
[33] = Drug level in normal rhesus monkey frontal cortex assessed as standard uptake value at 152.9 MBq, iv after 4.5 mins by microPET; conditions: in vivo, 0.075 h; in short: as §3
[34] = Drug level in normal rhesus monkey parietal cortex assessed as standard uptake value at 152.9 MBq, iv after 27.5 mins by microPET; conditions: in vivo
[35] = Drug level in normal rhesus monkey white matter assessed as standard uptake value at 152.9 MBq, iv after 6 mins by microPET; conditions: in vivo, 0.1 h
[36] = Drug level in normal rhesus monkey parietal cortex assessed as standard uptake value at 152.9 MBq, iv after 6 mins by microPET; conditions: in vivo, 0.1 h

Compound `CNc1ccc2nc(-c3ccc([18F])cc3)sc2c1` has an SUV [1] of 2.662, an SUV [2] of 5.321 and an SUV [3] of 5.717. It also gave an SUV [4] of 2.964, an SUV [5] of 1.883 and an SUV [6] of 5.578. For the same compound, the SUV [7] was 5.988, the SUV [8] was 5.125 and the SUV [9] was 5.124.

Work on `CN(C)c1ccc2nc(-c3ccc([18F])cc3)sc2c1` yielded an SUV [10] of 1.39, an SUV [11] of 2.26 and an SUV [12] of 1.43. The SUV [13] was 1.99, the SUV [14] was 1.79 and the SUV [15] was 1.49. The SUV [16] was 1.4 and the SUV [17] was 1.8.

With `Nc1ccc2nc(-c3ccc([18F])cc3)sc2c1` the SUV [18] was 3.82, the SUV [19] was 2.43 and the SUV [20] was 2.5. The SUV [21] was 4.7, the SUV [22] was 5.12 and the SUV [23] was 4.73. The SUV [24] was 5.1 and the SUV [25] was 3.65.

With `[11CH3]Nc1ccc(-c2nc3ccc(O)cc3s2)cc1` [PITTSBURGH COMPOUND B] the SUV [26] was 0.936, the SUV [27] was 1.209 and the SUV [28] was 1.502. The SUV [29] was 1.179, the SUV [30] was 0.672 and the SUV [31] was 0.692. The SUV [32] was 0.487, the SUV [33] was 2.11 and the SUV [34] was 1.221. For the same compound, the SUV [35] was 1.364 and the SUV [36] was 2.16.
